Measured values as given in ChEMBL document CHEMBL4229364, “Structure-activity relationships of 2, 4-disubstituted pyrimidines as dual ERα/VEGFR-2 ligands with anti-breast cancer activity” (Eur J Med Chem, 2018).

molecular target: T1, Vascular endothelial growth factor receptor 2 (Homo sapiens, UniProt P35968); assay: Inhibition of VEGFR2 (unknown origin) using TK substrate after 1 hr by HTRF assay; conditions: not given
T1 sequence (P35968 whole entry): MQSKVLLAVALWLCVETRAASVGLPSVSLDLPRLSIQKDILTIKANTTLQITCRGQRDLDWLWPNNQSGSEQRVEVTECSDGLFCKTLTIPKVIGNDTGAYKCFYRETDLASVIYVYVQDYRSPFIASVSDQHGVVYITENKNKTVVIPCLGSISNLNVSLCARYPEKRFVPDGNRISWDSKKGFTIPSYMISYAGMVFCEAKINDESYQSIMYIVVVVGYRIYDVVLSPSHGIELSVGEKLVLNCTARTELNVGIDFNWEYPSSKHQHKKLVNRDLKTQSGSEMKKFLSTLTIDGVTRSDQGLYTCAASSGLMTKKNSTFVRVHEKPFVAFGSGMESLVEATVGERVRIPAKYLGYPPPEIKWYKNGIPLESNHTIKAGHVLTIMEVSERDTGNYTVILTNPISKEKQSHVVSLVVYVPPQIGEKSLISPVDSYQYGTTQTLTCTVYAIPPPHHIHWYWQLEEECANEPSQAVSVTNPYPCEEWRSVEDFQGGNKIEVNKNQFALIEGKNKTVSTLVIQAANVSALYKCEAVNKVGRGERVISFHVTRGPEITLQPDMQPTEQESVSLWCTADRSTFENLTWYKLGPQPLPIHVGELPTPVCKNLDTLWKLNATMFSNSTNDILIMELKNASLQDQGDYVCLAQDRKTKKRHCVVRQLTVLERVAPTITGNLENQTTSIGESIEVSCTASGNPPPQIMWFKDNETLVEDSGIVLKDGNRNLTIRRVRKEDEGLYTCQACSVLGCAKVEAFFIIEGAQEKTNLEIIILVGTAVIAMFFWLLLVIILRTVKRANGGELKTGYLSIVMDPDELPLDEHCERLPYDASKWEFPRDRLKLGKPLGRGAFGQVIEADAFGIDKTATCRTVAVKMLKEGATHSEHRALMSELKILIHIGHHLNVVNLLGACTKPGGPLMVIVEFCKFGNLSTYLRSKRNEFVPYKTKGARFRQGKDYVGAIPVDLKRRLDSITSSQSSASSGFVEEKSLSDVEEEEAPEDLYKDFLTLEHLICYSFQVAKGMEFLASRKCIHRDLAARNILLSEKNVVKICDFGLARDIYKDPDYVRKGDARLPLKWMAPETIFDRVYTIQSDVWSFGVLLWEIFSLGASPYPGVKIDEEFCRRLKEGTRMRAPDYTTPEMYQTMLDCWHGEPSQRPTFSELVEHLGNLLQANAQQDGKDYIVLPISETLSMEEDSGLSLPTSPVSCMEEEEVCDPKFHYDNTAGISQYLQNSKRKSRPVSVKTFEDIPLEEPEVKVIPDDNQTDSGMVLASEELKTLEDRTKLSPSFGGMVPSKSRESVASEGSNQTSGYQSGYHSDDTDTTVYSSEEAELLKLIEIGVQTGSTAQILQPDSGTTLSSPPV

Row | Compound | IC50 [µM]
1 | CCN(CC)CCOc1ccc(Nc2cc(Cl)nc(-c3ccc(OC)cc3)n2)cc1 | 0.174
2 | COc1ccc(-c2nc(Cl)c(-c3ccccc3)c(Nc3ccc(OCCN(C)C)cc3)n2)cc1 | > 1
3 | COc1ccc(-c2nc(Cl)cc(Oc3ccc(OCCN(C)C)cc3)n2)cc1 | > 1

Results, then the compound that gave them:

Row | IC50 [µM] | Compound
4 | > 1 | CCN(CC)CC(=O)Nc1ccc(Nc2nc(-c3ccc(OC)cc3)nc(Cl)c2-c2ccccc2)cc1
5 | > 1 | COc1ccc(-c2nc(Cl)cc(Nc3ccc(OCCN4CCCC4)cc3)n2)cc1
6 | > 1 | COc1ccc(-c2nc(Cl)cc(Nc3ccc(NC(=O)CN(C)C)cc3)n2)cc1
7 | 0.101 | COc1ccc(-c2nc(Cl)c(-c3ccccc3)c(Oc3ccc(OCCN(C)C)cc3)n2)cc1
8 | > 1 | COc1ccc(-c2nc(Cl)c(-c3ccccc3)c(Nc3ccc(NC(=O)CN(C)C)cc3)n2)cc1
9 | > 1 | CCN(CC)CCOc1ccc(Nc2nc(-c3ccc(O)cc3)nc(Cl)c2-c2ccccc2)cc1
10 | 0.067 | CCN(CC)CCOc1ccc(Nc2nc(-c3ccc(OC)cc3)nc(Cl)c2-c2ccccc2)cc1

molecular target: T2, Estrogen receptor (Homo sapiens, UniProt P03372); assay: Displacement of Fluormone ES2 Green from full length human ER-alpha expressed in insect cells after 2 hrs by fluorescence polarization assay; conditions: not given
T2 sequence (P03372 whole entry): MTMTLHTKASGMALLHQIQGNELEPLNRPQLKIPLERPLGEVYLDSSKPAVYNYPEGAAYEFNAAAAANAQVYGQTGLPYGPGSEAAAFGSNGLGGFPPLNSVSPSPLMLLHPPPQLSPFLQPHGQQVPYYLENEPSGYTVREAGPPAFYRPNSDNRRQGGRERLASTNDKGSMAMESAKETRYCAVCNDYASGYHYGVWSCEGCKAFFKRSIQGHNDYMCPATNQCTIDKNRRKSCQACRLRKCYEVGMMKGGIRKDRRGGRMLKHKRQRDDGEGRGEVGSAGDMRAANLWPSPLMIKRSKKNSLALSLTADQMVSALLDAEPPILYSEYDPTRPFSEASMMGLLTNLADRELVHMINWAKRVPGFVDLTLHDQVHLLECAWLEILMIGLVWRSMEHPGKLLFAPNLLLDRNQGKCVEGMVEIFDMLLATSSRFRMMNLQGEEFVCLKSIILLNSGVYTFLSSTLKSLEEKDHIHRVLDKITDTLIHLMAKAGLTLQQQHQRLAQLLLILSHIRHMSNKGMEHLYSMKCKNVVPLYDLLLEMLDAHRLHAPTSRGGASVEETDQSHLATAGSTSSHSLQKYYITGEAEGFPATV

Row | IC50 [µM] | Compound
11 | 4.74 | CCN(CC)CCOc1ccc(Nc2cc(Cl)nc(-c3ccc(OC)cc3)n2)cc1
12 | 5.96 | COc1ccc(-c2nc(Cl)cc(Oc3ccc(OCCN(C)C)cc3)n2)cc1

test system: Ishikawa; assay: Antiproliferative activity against human Ishikawa cells after 48 hrs by MTT assay; assay type: functional, cell-based; conditions: not given
Procedure, shortened: (§1)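 MTT assay. Cells were grown in RPMI1640 with 10% FBS and penicillin/streptomycin at 37°C, 5% CO2, seeded at 1×10^5/mL and rested 24 h. Compound was added at 4×10^-5 to 1×10^-6 mol/L for 48 h; controls received 1% DMSO. MTT (5 mg/mL) was added for 4 h in the dark and the formazan dissolved in DMSO. A490 was read and IC50 derived.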

Row | Compound | IC50 [µM]
13 | O=C(c1ccc(OCCN2CCCCC2)cc1)c1c(-c2ccc(O)cc2)sc2cc(O)ccc12 [RALOXIFENE] | 24.4
14 | CC/C(=C(\c1ccccc1)c1ccc(OCCN(C)C)cc1)c1ccccc1 [TAMOXIFEN] | 26.5
15 | CCN(CC)CC(=O)Nc1ccc(Nc2nc(-c3ccc(OC)cc3)nc(Cl)c2-c2ccccc2)cc1 | > 40
16 | COc1ccc(-c2nc(Cl)cc(Nc3ccc(OCCN4CCCC4)cc3)n2)cc1 | 17.3
17 | COc1ccc(-c2nc(Cl)cc(Nc3ccc(NC(=O)CN(C)C)cc3)n2)cc1 | > 40
18 | COc1ccc(-c2nc(Cl)c(-c3ccccc3)c(Oc3ccc(OCCN(C)C)cc3)n2)cc1 | 17.7
19 | CCN(CC)CCOc1ccc(Nc2cc(Cl)nc(-c3ccc(OC)cc3)n2)cc1 | 11.7
20 | COc1ccc(-c2nc(Cl)c(-c3ccccc3)c(Nc3ccc(OCCN(C)C)cc3)n2)cc1 | 6.34
21 | COc1ccc(-c2nc(Cl)c(-c3ccccc3)c(Nc3ccc(NC(=O)CN(C)C)cc3)n2)cc1 | 17.1
22 | CCN(CC)CCOc1ccc(Nc2nc(-c3ccc(O)cc3)nc(Cl)c2-c2ccccc2)cc1 | 12
23 | CCN(CC)CCOc1ccc(Nc2nc(-c3ccc(OC)cc3)nc(Cl)c2-c2ccccc2)cc1 | 9.98
24 | COc1ccc(-c2nc(Cl)cc(Oc3ccc(OCCN(C)C)cc3)n2)cc1 | > 40

test system: MCF7; assay: Antiproliferative activity against human MCF7 cells after 48 hrs by MTT assay; assay type: functional, cell-based; conditions: MCF7, 48 h; procedure, shortened: as §1

Row | Compound | IC50 [µM]
25 | O=C(c1ccc(OCCN2CCCCC2)cc1)c1c(-c2ccc(O)cc2)sc2cc(O)ccc12 [RALOXIFENE] | 13.2
26 | CC/C(=C(\c1ccccc1)c1ccc(OCCN(C)C)cc1)c1ccccc1 [TAMOXIFEN] | 15.5
27 | CCN(CC)CCOc1ccc(Nc2cc(Cl)nc(-c3ccc(OC)cc3)n2)cc1 | 36.8
28 | COc1ccc(-c2nc(Cl)c(-c3ccccc3)c(Nc3ccc(OCCN(C)C)cc3)n2)cc1 | 7.56
29 | COc1ccc(-c2nc(Cl)cc(Oc3ccc(OCCN(C)C)cc3)n2)cc1 | > 40

Second part, the compound after the results:

Row | IC50 [µM] | Compound
30 | > 40 | CCN(CC)CC(=O)Nc1ccc(Nc2nc(-c3ccc(OC)cc3)nc(Cl)c2-c2ccccc2)cc1
31 | 43.7 | COc1ccc(-c2nc(Cl)cc(Nc3ccc(OCCN4CCCC4)cc3)n2)cc1
32 | > 40 | COc1ccc(-c2nc(Cl)cc(Nc3ccc(NC(=O)CN(C)C)cc3)n2)cc1
33 | 21.8 | COc1ccc(-c2nc(Cl)c(-c3ccccc3)c(Oc3ccc(OCCN(C)C)cc3)n2)cc1
34 | 17.7 | COc1ccc(-c2nc(Cl)c(-c3ccccc3)c(Nc3ccc(NC(=O)CN(C)C)cc3)n2)cc1
35 | 35.6 | CCN(CC)CCOc1ccc(Nc2nc(-c3ccc(O)cc3)nc(Cl)c2-c2ccccc2)cc1
36 | 8.59 | CCN(CC)CCOc1ccc(Nc2nc(-c3ccc(OC)cc3)nc(Cl)c2-c2ccccc2)cc1

molecular target: T1, Vascular endothelial growth factor receptor 2; conditions: at 10 µM

Row | Compound | inhibition [%]
37 | CCN(CC)CCOc1ccc(Nc2cc(Cl)nc(-c3ccc(OC)cc3)n2)cc1 | 89.7
38 | COc1ccc(-c2nc(Cl)c(-c3ccccc3)c(Nc3ccc(OCCN(C)C)cc3)n2)cc1 | 50.9
39 | COc1ccc(-c2nc(Cl)cc(Oc3ccc(OCCN(C)C)cc3)n2)cc1 | 61.2

Other lines, results leading:

Row | inhibition [%] | Compound
40 | 40.2 | CCN(CC)CC(=O)Nc1ccc(Nc2nc(-c3ccc(OC)cc3)nc(Cl)c2-c2ccccc2)cc1
41 | 51.9 | COc1ccc(-c2nc(Cl)cc(Nc3ccc(OCCN4CCCC4)cc3)n2)cc1
42 | 66.2 | COc1ccc(-c2nc(Cl)cc(Nc3ccc(NC(=O)CN(C)C)cc3)n2)cc1
43 | 90.9 | COc1ccc(-c2nc(Cl)c(-c3ccccc3)c(Oc3ccc(OCCN(C)C)cc3)n2)cc1
44 | 50.8 | COc1ccc(-c2nc(Cl)c(-c3ccccc3)c(Nc3ccc(NC(=O)CN(C)C)cc3)n2)cc1
45 | 76.9 | CCN(CC)CCOc1ccc(Nc2nc(-c3ccc(O)cc3)nc(Cl)c2-c2ccccc2)cc1
46 | 90.3 | CCN(CC)CCOc1ccc(Nc2nc(-c3ccc(OC)cc3)nc(Cl)c2-c2ccccc2)cc1

test system: HUVEC; assay: Antiproliferative activity against HUVEC after 48 hrs by MTT assay; assay type: functional, cell-based; conditions: Homo sapiens; procedure, shortened: as §1

Row | Compound | IC50 [µM]
47 | CCN(CC)CC(=O)Nc1ccc(Nc2nc(-c3ccc(OC)cc3)nc(Cl)c2-c2ccccc2)cc1 | > 40
48 | COc1ccc(-c2nc(Cl)cc(Nc3ccc(OCCN4CCCC4)cc3)n2)cc1 | 11.3
49 | COc1ccc(-c2nc(Cl)cc(Nc3ccc(NC(=O)CN(C)C)cc3)n2)cc1 | > 40
50 | COc1ccc(-c2nc(Cl)c(-c3ccccc3)c(Oc3ccc(OCCN(C)C)cc3)n2)cc1 | 11.7
51 | CCN(CC)CCOc1ccc(Nc2cc(Cl)nc(-c3ccc(OC)cc3)n2)cc1 | 9.24
52 | COc1ccc(-c2nc(Cl)c(-c3ccccc3)c(Nc3ccc(OCCN(C)C)cc3)n2)cc1 | 14.2
53 | COc1ccc(-c2nc(Cl)c(-c3ccccc3)c(Nc3ccc(NC(=O)CN(C)C)cc3)n2)cc1 | 10.3
54 | CCN(CC)CCOc1ccc(Nc2nc(-c3ccc(O)cc3)nc(Cl)c2-c2ccccc2)cc1 | 8.81
55 | CCN(CC)CCOc1ccc(Nc2nc(-c3ccc(OC)cc3)nc(Cl)c2-c2ccccc2)cc1 | 4.34
56 | COc1ccc(-c2nc(Cl)cc(Oc3ccc(OCCN(C)C)cc3)n2)cc1 | > 40
